Reference: ChEMBL document CHEMBL1629705, “PSI-7851, a pronucleotide of beta-D-2'-deoxy-2'-fluoro-2'-C-methyluridine monophosphate, is a potent and pan-genotype inhibitor of hepatitis C virus replication” (Antimicrob Agents Chemother, 2010)
Each block holds one molecule with its values, some of them ahead of it. Active and inactive are the calls of the source. The rule behind the calls is not given here.

Legend:
DNA polymerase beta = DNA polymerase beta (Homo sapiens, UniProt P06746); test: Inhibition of human DNA polymerase beta assessed as incorporation of [alpha-32P]dCTP up to 1mM preincubated for 30 mins by whatman DE81 paper binding assay
Procedure, shortened: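 Human DNA polymerase β at 18 μg/ml final, in 50 mM Tris pH 7.5, 50 mM NaCl, 5 mM MgCl2, activated calf thymus DNA and 20 μM each dNTP with [α-32P]dCTP. Triphosphate up to 1 mM. 37°C, stopped at 30 min with EDTA. Products quantified by DE81 paper binding; IC50 by nonlinear fit.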

[1] = target: T1, DNA polymerase subunit gamma-1 (Homo sapiens, UniProt P54098); test: Inhibition of human DNA polymerase gamma assessed as incorporation of [alpha-32P]dCTP up to 1mM preincubated for 30 mins by whatman DE81 paper binding assay
T1 sequence (P54098 whole entry): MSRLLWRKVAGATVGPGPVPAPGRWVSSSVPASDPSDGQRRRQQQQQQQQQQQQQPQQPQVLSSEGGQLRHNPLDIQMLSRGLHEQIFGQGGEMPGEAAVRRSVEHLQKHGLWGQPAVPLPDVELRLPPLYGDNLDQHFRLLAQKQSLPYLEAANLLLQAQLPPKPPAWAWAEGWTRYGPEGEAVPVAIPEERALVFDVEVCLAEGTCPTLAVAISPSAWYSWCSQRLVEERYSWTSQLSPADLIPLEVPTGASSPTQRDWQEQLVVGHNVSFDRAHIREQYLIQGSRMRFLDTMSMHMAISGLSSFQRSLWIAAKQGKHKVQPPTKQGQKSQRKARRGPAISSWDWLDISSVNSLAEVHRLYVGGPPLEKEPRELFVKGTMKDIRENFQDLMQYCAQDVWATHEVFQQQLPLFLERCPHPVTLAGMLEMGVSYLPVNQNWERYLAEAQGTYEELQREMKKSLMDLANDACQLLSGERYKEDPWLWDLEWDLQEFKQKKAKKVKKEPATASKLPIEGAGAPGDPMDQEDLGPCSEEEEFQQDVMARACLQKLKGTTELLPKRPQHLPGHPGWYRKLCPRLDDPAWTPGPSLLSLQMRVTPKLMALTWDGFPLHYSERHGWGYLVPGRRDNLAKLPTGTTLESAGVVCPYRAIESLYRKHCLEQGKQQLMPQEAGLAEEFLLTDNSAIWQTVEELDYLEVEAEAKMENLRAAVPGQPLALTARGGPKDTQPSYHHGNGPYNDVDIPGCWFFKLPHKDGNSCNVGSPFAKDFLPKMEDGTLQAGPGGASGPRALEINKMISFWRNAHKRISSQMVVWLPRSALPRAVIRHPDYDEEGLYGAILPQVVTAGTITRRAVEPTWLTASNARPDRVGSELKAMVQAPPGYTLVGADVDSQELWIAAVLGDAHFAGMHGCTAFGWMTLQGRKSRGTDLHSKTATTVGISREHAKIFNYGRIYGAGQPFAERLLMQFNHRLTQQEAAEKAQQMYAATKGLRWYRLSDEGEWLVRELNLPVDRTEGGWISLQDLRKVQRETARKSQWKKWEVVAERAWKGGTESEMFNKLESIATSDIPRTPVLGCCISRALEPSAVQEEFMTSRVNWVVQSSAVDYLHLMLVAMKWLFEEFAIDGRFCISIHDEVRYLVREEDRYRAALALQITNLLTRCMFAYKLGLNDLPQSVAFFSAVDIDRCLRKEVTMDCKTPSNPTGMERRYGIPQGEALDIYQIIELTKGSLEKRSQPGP
Procedure, shortened: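 Human DNA polymerase α (20 μg/ml) or γ (50 μg/ml) in 50 mM Tris pH 7.5, 50 mM NaCl, activated calf thymus DNA, 20 μM each dNTP, [α-32P]dCTP, 5 mM MgCl2. Nucleotide inhibitor up to 1 mM. 37°C, quenched with EDTA at 30 min. Product measured by DE81 paper binding; IC50 by nonlinear fit.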

Hepatitis C virus [2] = test: Antiviral activity against Hepatitis C virus Con1 infected in human lunet cells assessed as inhibition of viral RNA replication after 4 days by luciferase reporter gene assay; type: functional, organism-based, Hepacivirus hominis; conditions: 96 h
Procedure, shortened: (§1)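 Genotype 1b Con1 subgenomic replicon cells (ET-lunet, 3,000 cells/well, firefly luciferase ET replicon; clone A, 1,500 cells/well) incubated 4 days with serially diluted compound. Replication read by luciferase luminescence and/or real-time RT-PCR.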

Hepatitis C virus [3] = test: Antiviral activity against Hepatitis C virus isolate Con1 infected in human HuH-7 cells assessed as inhibition of viral RNA replication after 4 days by luciferase reporter gene assay; type: functional, Hepacivirus hominis; conditions: Con1, Huh-7, 96 h; procedure, shortened: as §1
Hepatitis C virus [4] = test: Antiviral activity against Hepatitis C virus harboring NS5B polymerase S96T/N142T mutant gene infected in human […] cells by luciferase-based replicon assay; type: functional, Hepacivirus hominis
Procedure, shortened: (§2)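 ET-lunet cells with the ET genotype 1b replicon, wild-type or S96T/N142T (ET replicon with these mutations electroporated into Lunet cells, selected in 0.2 mg/ml G418). 3,000 cells/well, 4 days with serially diluted compound. Firefly luciferase luminescence read-out; EC90 from dose–response.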

Hepatitis C virus [5] = test: Antiviral activity against Hepatitis C virus harboring wild-type NS5B infected in human HuH7 cells by luciferase-based replicon assay; type: functional, Hepacivirus hominis; conditions: Huh-7
Hepatitis C virus [6] = test: Antiviral activity against Hepatitis C virus harboring NS5B polymerase S282T mutant gene infected in human HuH7 cells by luciferase-based replicon assay; type: functional, Hepacivirus hominis; conditions: Huh-7
Hepatitis C virus [7] = test: Selectivity ratio of EC90 for Hepatitis C virus harboring NS5B polymerase S282T mutant gene to EC90 for Hepatitis C virus harboring wild-type NS5B polymerase; type: functional, Hepacivirus hominis
Procedure, shortened: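 Clone A genotype 1b (Con1) replicon cells, wild-type or S282T mutant (selected with 2′-C-methyladenosine). 1,500 cells/well, 4 days with serially diluted compound. HCV RNA by real-time RT-PCR; EC90 from dose–response.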

Hepatitis C virus [8] = test: Antiviral activity against Hepatitis C virus harboring wild-type NS5B infected in human lunet cells by luciferase-based replicon assay; type: functional, Hepacivirus hominis; procedure, shortened: as §2
Hepatitis C virus [9] = test: Antiviral activity against Hepatitis C virus harboring NS5B polymerase S96T mutant gene infected in human lunet cells by luciferase-based replicon assay; type: functional, Hepacivirus hominis; procedure, shortened: as §2
Hepatitis C virus [10] = test: Selectivity ratio of EC90 for Hepatitis C virus harboring NS5B polymerase S96T mutant gene to EC90 for HCV harboring wild type NS5B polymerase; type: functional, Hepacivirus hominis
[11] = target: T2, DNA-directed RNA polymerase II subunit RPB1 (Homo sapiens, UniProt P24928); test: Inhibition of human RNA polymerase 2 assessed as synthesis of RNA products at 500 uM
Procedure, shortened: (§3)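 In vitro transcription by HeLa nuclear extract from CMV immediate-early promoter DNA. Mix: 400 μM ATP, CTP and UTP, 16 μM GTP, [α-32P]GTP, 3 mM MgCl2, in 20 mM HEPES pH 7.9 buffer with KCl, EDTA, DTT and glycerol. Inhibitor up to 1 mM. 30°C for 60 min. RNA purified, run on 6% sequencing gel and quantified by phosphorimager.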

[12] = target: T2, DNA-directed RNA polymerase II subunit RPB1; test: Inhibition of human RNA polymerase 2 assessed as synthesis of RNA products at 1 uM; procedure, shortened: as §3
[13] = target: T2, DNA-directed RNA polymerase II subunit RPB1; test: Inhibition of human RNA polymerase 2; procedure, shortened: as §3
Hepatitis C virus [14] = test: Antiviral activity against Hepatitis C virus; type: functional, organism-based, Hepacivirus hominis
Hepatitis C virus [15] = test: Antiviral activity against Hepatitis C virus assessed as log reduction in viral RNA at 0.1 uM after 3 weeks; type: functional, Hepacivirus hominis
Procedure, shortened: (§4)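 ET-lunet replicon cells seeded at 1 × 10^5/well without G418, treated at 0.1, 1 or 2 μM (final DMSO 0.5%). Passaged 1:3–1:4 every 3–4 days for 3 weeks with fresh compound. Then compound withdrawn and cells grown 3 more weeks in 0.25 mg/ml G418. HCV RNA by RT-PCR (ΔΔCt vs rRNA and DMSO controls, log change). Colonies fixed in formaldehyde and stained with crystal violet at 6 weeks.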

Hepatitis C virus [16] = test: Antiviral activity against Hepatitis C virus assessed as inhibition of viral rebound at 1 uM after 3 weeks in presence of G418; type: functional, organism-based; conditions: Hepacivirus hominis
Procedure, shortened: (§5)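 ET-lunet replicon cells, 1 × 10^5/well, no G418, with compound at 0.1, 1 or 2 μM (final DMSO 0.5%). Passaged 1:3 or 1:4 every 3–4 days for 3 weeks with fresh compound, then 3 more weeks with 0.25 mg/ml G418 and no inhibitor. HCV RNA by RT-PCR normalized to rRNA (ΔΔCt vs DMSO) at each passage. Crystal violet colony staining at 6 weeks.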

Hepatitis C virus [17] = test: Antiviral activity against Hepatitis C virus assessed as inhibition of viral rebound at 2 uM after 3 weeks in presence of G418; type: functional, organism-based; conditions: Hepacivirus hominis; procedure, shortened: as §5
Hepatitis C virus [18] = test: Antiviral activity against Hepatitis C virus assessed as inhibition of viral rebound at 0.1 uM after 3 weeks in presence of G418; type: functional, organism-based; conditions: Hepacivirus hominis; procedure, shortened: as §4
Hepatitis C virus [19] = test: Antiviral activity against Hepatitis C virus assessed as clearance of HCV from replicon cells at 1 uM; type: functional, organism-based; conditions: Hepacivirus hominis; procedure, shortened: as §5
Hepatitis C virus [20] = test: Antiviral activity against Hepatitis C virus assessed as clearance of HCV from replicon cells at 2 uM; type: functional, organism-based; conditions: Hepacivirus hominis; procedure, shortened: as §5

SMILES: C[C@@]1(CO)[C@H](O)CC[C@@]2(C)[C@H]1CC[C@H]1C[C@@H]3C[C@@]12CC[C@]3(O)CO [APHIDICOLIN]
IC50 (DNA polymerase beta): > 100 µM
IC50 [1]: > 100 µM

EC50 (Hepatitis C virus [2]): 0.075 µM
EC90 (Hepatitis C virus [2]): 0.52 µM
EC90 (Hepatitis C virus [3]): 0.45 µM
SMILES: C[C@@]1(F)[C@H](O)[C@@H](CO)O[C@H]1n1ccc(N)nc1=O

SMILES: [N-]=[N+]=N[C@]1(CO)O[C@@H](n2ccc(N)nc2=O)[C@H](O)[C@@H]1O [4'-AZIDOCYTIDINE]
EC90 (Hepatitis C virus [4]): 80.1 µM
EC90 (Hepatitis C virus [5]): 18.6 µM
EC90 (Hepatitis C virus [6]): 24.9 µM
Selectivity ratio (Hepatitis C virus [7]): 1.3
EC90 (Hepatitis C virus [8]): 17 µM
EC90 (Hepatitis C virus [9]): 80.1 µM
Selectivity ratio (Hepatitis C virus [10]): 4.7

inhibition [11]: 67%
inhibition [12]: Active
IC50 [13]: > 500 µM
SMILES: Nc1ccn([C@@H]2O[C@H](COP(=O)(O)OP(=O)(O)OP(=O)(O)O)C[C@H]2O)c(=O)n1

EC50 (Hepatitis C virus [14]): 0.11 µM
SMILES: CC(C)CCn1c(=O)c(C2=NS(=O)(=O)c3cc(N(C)S(C)(=O)=O)ccc3N2)c(O)c2cccn21
FC (Hepatitis C virus [15]): 0.69
Activity (Hepatitis C virus [16]): inactive
Activity (Hepatitis C virus [17]): Active
Activity (Hepatitis C virus [18]): inactive
Activity (Hepatitis C virus [19]): inactive
Activity (Hepatitis C virus [20]): inactive
